Tests used:
[1] = Oral bioavailability in beagle dog at 8 mg/kg; format: ADME, organism-based, Canis lupus familiaris; conditions: in vivo
[2] = system: Liver; test: Drug uptake in rat liver at 50 mg/kg, po; format: ADME, organism-based; design: dose 50 mg/kg, route oral; conditions: in vivo, read-out: Drug uptake
[3] = Drug excretion in rat urine at 50 mg/kg, po; format: ADME, organism-based; design: dose 50 mg/kg, route oral; conditions: in vivo
[4] = Drug excretion in rat feces at 50 mg/kg, po; format: ADME, organism-based; design: dose 50 mg/kg, route oral; conditions: faeces, read-out: Drug excretion
[5] = Drug excretion in rat bile at 50 mg/kg, po; format: ADME, organism-based; design: dose 50 mg/kg, route oral; conditions: read-out: Drug excretion
[6] = system: Liver microsome; test: Drug metabolism in human liver microsomes assessed as oxidative metabolism at 10 uM in presence of 0.1 uM alpha-naphthoflavone CYP1A2 inhibitor; format: ADME
In short: (§1)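 Pooled human liver microsomes (1 mg/ml, mixed-gender, 50 donors), 10 µM Rh2, 2 mM NADPH and selective inhibitor in 100 mM potassium phosphate pH 7.4; 37°C, 60 min; ice-cold acetonitrile stop; uninhibited controls; duplicates; formation of M1-2, M1-3 and M1-4+M1-5 quantified by LC/ion-trap MSn.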

[7] = system: Liver microsome; test: Drug metabolism in human liver microsomes assessed as oxidative metabolism at 10 uM in presence of 0.4 uM ticlopidine CYP2B6/CYP2C19 inhibitor; format: ADME; in short: as §1
[8] = system: Liver microsome; test: Drug metabolism in human liver microsomes assessed as oxidative metabolism at 10 uM in presence of 1 uM sulfaphenazole CYP2C9 inhibitor; format: ADME; in short: as §1
[9] = system: Liver microsome; test: Drug metabolism in human liver microsomes assessed as oxidative metabolism at 10 uM in presence of 2 uM quinidine CYP2D6 inhibitor; format: ADME; in short: as §1
[10] = system: Liver microsome; test: Drug metabolism in human liver microsomes assessed as oxidative metabolism at 10 uM in presence of 60 uM chlormethiazole CYP2E1 inhibitor; format: ADME; in short: as §1
[11] = molecular target: T1, Cytochrome P450 1A2 (Homo sapiens, UniProt P05177); test: Drug metabolism in human recombinant CYP1A2 mediated oxidative metabolism at 10 uM; format: ADME; conditions: recombinant enzyme
T1 sequence (P05177 whole entry): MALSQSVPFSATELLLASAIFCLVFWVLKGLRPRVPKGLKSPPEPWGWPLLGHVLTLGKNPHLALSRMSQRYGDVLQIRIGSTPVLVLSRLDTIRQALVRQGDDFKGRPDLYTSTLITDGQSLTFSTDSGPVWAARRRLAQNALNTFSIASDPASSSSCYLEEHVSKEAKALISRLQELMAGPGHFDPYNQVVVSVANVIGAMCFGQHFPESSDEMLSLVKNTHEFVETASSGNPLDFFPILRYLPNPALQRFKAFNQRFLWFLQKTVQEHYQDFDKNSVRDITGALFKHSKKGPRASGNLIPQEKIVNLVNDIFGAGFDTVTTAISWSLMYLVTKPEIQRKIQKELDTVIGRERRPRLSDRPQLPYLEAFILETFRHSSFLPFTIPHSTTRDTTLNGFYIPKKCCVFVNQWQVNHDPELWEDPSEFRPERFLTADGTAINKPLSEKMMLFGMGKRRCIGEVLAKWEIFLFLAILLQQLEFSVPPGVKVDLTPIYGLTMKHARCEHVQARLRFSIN
In short: (§2)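 Recombinant human P450 at 50 nM incubated with 10 µM Rh2 and 2 mM NADPH in 100 mM potassium phosphate pH 7.4, 37°C, 60 min; ice-cold acetonitrile stop; duplicates; metabolites detected by LC/ion-trap MSn.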

[12] = molecular target: T2, Cytochrome P450 1B1 (Homo sapiens, UniProt Q16678); test: Drug metabolism in human recombinant CYP1B1 mediated oxidative metabolism at 10 uM; format: ADME; conditions: recombinant enzyme; in short: as §2
T2 sequence (Q16678 whole entry): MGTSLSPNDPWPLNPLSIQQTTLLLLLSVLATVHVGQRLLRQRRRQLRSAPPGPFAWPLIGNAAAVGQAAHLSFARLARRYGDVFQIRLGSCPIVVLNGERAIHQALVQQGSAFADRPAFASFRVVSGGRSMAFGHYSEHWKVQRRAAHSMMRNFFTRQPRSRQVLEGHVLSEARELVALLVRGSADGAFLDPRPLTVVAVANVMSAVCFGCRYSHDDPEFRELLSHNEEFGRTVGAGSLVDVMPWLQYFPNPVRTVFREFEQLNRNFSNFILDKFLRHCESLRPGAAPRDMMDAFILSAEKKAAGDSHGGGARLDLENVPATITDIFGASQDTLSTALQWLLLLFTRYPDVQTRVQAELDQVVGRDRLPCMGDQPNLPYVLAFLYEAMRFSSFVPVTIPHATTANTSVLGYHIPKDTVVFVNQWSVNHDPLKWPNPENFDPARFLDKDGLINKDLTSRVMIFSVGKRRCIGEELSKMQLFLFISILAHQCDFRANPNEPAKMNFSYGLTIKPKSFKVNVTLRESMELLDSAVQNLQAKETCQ

[13] = molecular target: T3, Cytochrome P450 2A6 (Homo sapiens, UniProt P11509); test: Drug metabolism in human recombinant CYP2A6 mediated oxidative metabolism at 10 uM; format: ADME; conditions: recombinant enzyme; in short: as §2
T3 sequence (P11509 whole entry): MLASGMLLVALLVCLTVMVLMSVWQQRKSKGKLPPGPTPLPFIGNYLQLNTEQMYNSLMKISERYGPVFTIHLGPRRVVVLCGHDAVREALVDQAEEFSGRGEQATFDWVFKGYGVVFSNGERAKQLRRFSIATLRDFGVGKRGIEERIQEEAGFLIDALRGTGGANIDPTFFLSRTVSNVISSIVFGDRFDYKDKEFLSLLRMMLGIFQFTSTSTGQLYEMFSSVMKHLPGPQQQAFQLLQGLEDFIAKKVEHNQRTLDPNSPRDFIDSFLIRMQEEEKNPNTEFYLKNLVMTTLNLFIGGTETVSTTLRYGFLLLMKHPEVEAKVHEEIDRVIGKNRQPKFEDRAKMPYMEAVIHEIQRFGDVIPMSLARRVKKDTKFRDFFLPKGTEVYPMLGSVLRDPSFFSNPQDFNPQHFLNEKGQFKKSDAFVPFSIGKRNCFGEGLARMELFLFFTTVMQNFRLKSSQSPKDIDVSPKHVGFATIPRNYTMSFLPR

[14] = molecular target: Cytochrome P450 2C9 (Homo sapiens, UniProt P11712); test: Drug metabolism in human recombinant CYP2C9 mediated oxidative metabolism at 10 uM; format: ADME; conditions: recombinant enzyme; in short: as §2
Sequence of Cytochrome P450 2C9 (P11712 whole entry): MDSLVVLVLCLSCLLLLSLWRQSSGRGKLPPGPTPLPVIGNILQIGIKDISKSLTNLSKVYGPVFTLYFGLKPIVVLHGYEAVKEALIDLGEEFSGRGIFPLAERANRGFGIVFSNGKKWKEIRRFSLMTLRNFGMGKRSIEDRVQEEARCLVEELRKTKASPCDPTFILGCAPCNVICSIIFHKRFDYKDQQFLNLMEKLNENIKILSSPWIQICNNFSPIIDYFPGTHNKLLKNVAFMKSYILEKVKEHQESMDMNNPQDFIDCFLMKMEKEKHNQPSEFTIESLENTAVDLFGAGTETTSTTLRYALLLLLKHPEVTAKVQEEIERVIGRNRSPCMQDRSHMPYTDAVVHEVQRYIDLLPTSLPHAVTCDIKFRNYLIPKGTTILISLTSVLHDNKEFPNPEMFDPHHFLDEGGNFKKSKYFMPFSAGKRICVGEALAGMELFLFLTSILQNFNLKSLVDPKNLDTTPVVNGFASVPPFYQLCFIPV

[15] = molecular target: Cytochrome P450 2D6 (Homo sapiens, UniProt P10635); test: Drug metabolism in human recombinant CYP2D6 mediated oxidative metabolism at 10 uM; format: ADME; conditions: recombinant enzyme; in short: as §2
Sequence of Cytochrome P450 2D6 (P10635 whole entry): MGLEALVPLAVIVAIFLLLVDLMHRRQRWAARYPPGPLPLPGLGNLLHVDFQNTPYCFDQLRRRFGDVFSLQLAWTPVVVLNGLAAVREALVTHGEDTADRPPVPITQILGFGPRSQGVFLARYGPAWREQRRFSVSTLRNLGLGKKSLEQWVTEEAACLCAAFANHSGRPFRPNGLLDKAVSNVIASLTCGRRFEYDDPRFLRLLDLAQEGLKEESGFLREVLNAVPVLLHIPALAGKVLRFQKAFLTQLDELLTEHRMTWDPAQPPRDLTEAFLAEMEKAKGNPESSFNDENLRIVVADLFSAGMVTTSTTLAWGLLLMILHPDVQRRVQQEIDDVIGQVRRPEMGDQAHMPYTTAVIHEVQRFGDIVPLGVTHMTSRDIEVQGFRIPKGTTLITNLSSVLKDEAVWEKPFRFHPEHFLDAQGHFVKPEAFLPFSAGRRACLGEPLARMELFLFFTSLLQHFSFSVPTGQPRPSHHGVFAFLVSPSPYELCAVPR

[16] = molecular target: Cytochrome P450 2E1 (Homo sapiens, UniProt P05181); test: Drug metabolism in human recombinant CYP2E1 mediated oxidative metabolism at 10 uM; format: ADME; conditions: recombinant enzyme; in short: as §2
Sequence of Cytochrome P450 2E1 (P05181 whole entry): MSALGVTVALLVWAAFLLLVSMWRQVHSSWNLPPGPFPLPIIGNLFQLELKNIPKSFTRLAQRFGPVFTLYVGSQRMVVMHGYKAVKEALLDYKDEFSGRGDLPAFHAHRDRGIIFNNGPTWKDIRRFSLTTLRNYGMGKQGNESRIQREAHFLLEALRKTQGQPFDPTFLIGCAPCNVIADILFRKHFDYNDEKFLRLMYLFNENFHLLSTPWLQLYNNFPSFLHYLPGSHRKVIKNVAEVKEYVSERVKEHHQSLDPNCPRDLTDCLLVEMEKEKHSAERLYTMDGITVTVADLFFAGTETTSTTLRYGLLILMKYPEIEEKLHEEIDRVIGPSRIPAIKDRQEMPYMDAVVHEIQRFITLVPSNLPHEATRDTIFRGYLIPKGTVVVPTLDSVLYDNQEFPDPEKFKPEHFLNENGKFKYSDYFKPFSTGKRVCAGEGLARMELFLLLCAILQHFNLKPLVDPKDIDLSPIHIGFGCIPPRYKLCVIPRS

[17] = Drug metabolism in cynomolgus monkey liver microsomes assessed as (2S)-2-amino-5-((2R)-1-(carboxymethylamino)-3-((6S)-2,6-dihydroxy-6-((3S,5R,8R,9R,10R,12R,13R,14R,17S)-12-hydroxy-4,4,8,10,14-pentamethyl-3-((2R,3R,4S,5S,6R)-3,4,5-trihydroxy-6-(hydroxymethyl)tetrahydro-2H-pyran-2-yloxy)hexadecahydro-1H-cyclopenta[a]phenanthren-17-yl)-2-methylheptan-3-ylthio)-1-oxopropan-2-ylamino)-5-oxopentanoic acid formation at 10 uM by LC/MS analysis in presence of 1 uM ketoconazole; format: ADME, Macaca fascicularis
In short: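 Cynomolgus monkey liver microsomes (1 mg/ml) with 2 mM GSH, 10 µM Rh2 and 1.0 µM ketoconazole preincubated 10 min before adding 2 mM NADPH; GSH conjugate measured by LC/ion-trap MSn peak area; duplicates.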

CC(C)=CCC[C@](C)(O)[C@H]1CC[C@]2(C)[C@@H]1[C@H](O)C[C@@H]1[C@@]3(C)CC[C@H](O[C@@H]4O[C@H](CO)[C@@H](O)[C@H](O)[C@H]4O)C(C)(C)[C@@H]3CC[C@]12C [GINSENOSIDE RH2]
< 10%: dose excreted [4] | dose excreted [5]
metabolite_detected: Drug metabolism [6] | Drug metabolism [7] | Drug metabolism [8] | Drug metabolism [9] | Drug metabolism [10]
60 µM: concentration [2]
metabolite_not_detected: Drug excretion [3] | Drug metabolism [11] | Drug metabolism [12] | Drug metabolism [13] | Drug metabolism [14] | Drug metabolism [15] | Drug metabolism [16] | Drug metabolism [17]
55%: bioavailability [1]

Reference: ChEMBL document CHEMBL3525925, “In vitro studies on the oxidative metabolism of 20(s)-ginsenoside Rh2 in human, monkey, dog, rat, and mouse liver microsomes, and human liver s9” (Drug Metab Dispos, 2012)
